Reference: ChEMBL document CHEMBL3272222, “Heterocyclic and piperonylic acid esters of 1-methyl-4-piperidinol as analgesics” (J Med Chem, 1977)
The source made the active and inactive calls. The calls are words filed in the database; no cut-off is given here.

Legend:
Mus musculus [1] = experiment: Analgesic activity in sc dosed mouse by hot-plate assay; assay type: functional
In short: (§1)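 Mice dosed subcutaneously with compounds as water-soluble salts. ED50 in mg/kg, with 95% confidence limits from probit analysis. Overt toxicity was also noted at the doses given.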

[2] = biological target: Opioid receptor (Rattus norvegicus) (UniProt P33533+P34975+P33535); conditions: Brain
Mus musculus [3] = experiment: Toxicity in mouse at 50 mg/kg, sc; assay type: organism-based; set-up: dose 50 mg/kg, route subcutaneous; conditions: in vivo
In short: (§2)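 Toxic signs were recorded in mice during analgesic testing after subcutaneous doses of the compounds, given as water-soluble salts.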

Mus musculus [4] = experiment: Analgesic activity in mouse at 20 mg/kg, sc by hot-plate assay; assay type: functional, organism-based; set-up: dose 20 mg/kg
In short: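 Mouse hot-plate analgesia test. Compounds were given subcutaneously as water-soluble salts. ED50 values carry 95% confidence limits from probit analysis.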

Mus musculus [5] = experiment: Toxicity in mouse at 60 mg/kg, sc; assay type: organism-based; set-up: dose 60 mg/kg, route subcutaneous; conditions: in vivo; in short: as §2
Mus musculus [6] = experiment: Toxicity in mouse at 40 mg/kg, sc; assay type: organism-based; set-up: dose 40 mg/kg, route subcutaneous; conditions: in vivo; in short: as §2
Mus musculus [7] = experiment: Analgesic activity in sc dosed mouse by Nilsen method; assay type: functional; in short: as §1
Rhesus monkey [8] = experiment: Toxicity in monkey assessed as increase in severity of abstinence signs at 6 mg/kg administered as single dose; assay type: organism-based, Macaca mulatta; set-up: dose 6 mg/kg; conditions: in vivo
In short: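 Rhesus monkeys were used in single-dose suppression tests for physical dependence. The compound was given at 6.0 mg/kg and the severity of abstinence signs was scored.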

Rhesus monkey [9] = experiment: Toxicity in monkey assessed as retching at 12 mg/kg administered as single dose; assay type: organism-based, Macaca mulatta; set-up: dose 12 mg/kg; conditions: in vivo
Rhesus monkey [10] = experiment: Toxicity in nonwithdrawn monkey assessed as mild CNS depression at 6 mg/kg administered as single dose; assay type: organism-based, Macaca mulatta; set-up: dose 6 mg/kg; conditions: in vivo
Rhesus monkey [11] = experiment: Toxicity in monkey assessed as tremors at 12 mg/kg administered as single dose; assay type: organism-based, Macaca mulatta; set-up: dose 12 mg/kg; conditions: in vivo
Rhesus monkey [12] = experiment: Toxicity in monkey assessed as piloerection at 12 mg/kg administered as single dose; assay type: organism-based, Macaca mulatta; set-up: dose 12 mg/kg; conditions: in vivo
Rhesus monkey [13] = experiment: Toxicity in nonwithdrawn monkey assessed as mild abstinence signs at 6 mg/kg administered as single dose; assay type: organism-based, Macaca mulatta; set-up: dose 6 mg/kg; conditions: in vivo
Rhesus monkey [14] = experiment: Toxicity in monkey assessed as increased respiration at 12 mg/kg administered as single dose; assay type: organism-based, Macaca mulatta; set-up: dose 12 mg/kg; conditions: in vivo
Rhesus monkey [15] = experiment: Toxicity in monkey assessed as morphine-like dependence liability; assay type: organism-based, Macaca mulatta; conditions: in vivo
In short: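 Physical dependence liability of the morphine type was assessed in Rhesus monkeys.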

Mus musculus [16] = experiment: Toxicity in mouse at 30 mg/kg, sc; assay type: organism-based; set-up: dose 30 mg/kg, route subcutaneous; conditions: in vivo; in short: as §2
Mus musculus [17] = experiment: Toxicity in mouse at 20 mg/kg, sc; assay type: organism-based; set-up: dose 20 mg/kg, route subcutaneous; conditions: in vivo; in short: as §2
Mus musculus [18] = experiment: Analgesic activity in sc dosed mouse by tail-flick assay; assay type: functional
Mus musculus [19] = experiment: Analgesic activity in sc dosed mouse assessed as inhibition of p-phenylquinone-induced abdominal-stretching; assay type: functional
Mus musculus [20] = experiment: Analgesic activity in mouse at 10 mg/kg, sc by tail-flick assay; assay type: functional, organism-based; set-up: dose 10 mg/kg
Mus musculus [21] = experiment: Analgesic activity in mouse assessed as inhibition of p-phenylquinone-induced abdominal-stretching at 10 mg/kg, sc; assay type: functional, organism-based; set-up: dose 10 mg/kg
In short: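 Mice were dosed subcutaneously with test compounds as water-soluble salts and then run in the tail-flick assay and in the p-phenylquinone-induced abdominal-stretching (PPQ) assay.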

Sequence of Opioid receptor (Rattus norvegicus) (P33533 whole entry, looked up): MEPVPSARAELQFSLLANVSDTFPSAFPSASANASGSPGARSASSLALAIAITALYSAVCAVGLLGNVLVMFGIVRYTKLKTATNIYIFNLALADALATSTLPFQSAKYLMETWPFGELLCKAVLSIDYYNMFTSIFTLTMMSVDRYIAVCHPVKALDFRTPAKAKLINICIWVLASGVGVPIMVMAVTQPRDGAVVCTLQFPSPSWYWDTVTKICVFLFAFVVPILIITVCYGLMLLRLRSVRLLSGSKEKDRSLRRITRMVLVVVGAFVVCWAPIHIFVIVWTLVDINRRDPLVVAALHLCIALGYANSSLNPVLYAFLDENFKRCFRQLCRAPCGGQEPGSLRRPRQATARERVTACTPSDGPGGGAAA
Sequence of Opioid receptor (Rattus norvegicus) (P33535 whole entry, looked up): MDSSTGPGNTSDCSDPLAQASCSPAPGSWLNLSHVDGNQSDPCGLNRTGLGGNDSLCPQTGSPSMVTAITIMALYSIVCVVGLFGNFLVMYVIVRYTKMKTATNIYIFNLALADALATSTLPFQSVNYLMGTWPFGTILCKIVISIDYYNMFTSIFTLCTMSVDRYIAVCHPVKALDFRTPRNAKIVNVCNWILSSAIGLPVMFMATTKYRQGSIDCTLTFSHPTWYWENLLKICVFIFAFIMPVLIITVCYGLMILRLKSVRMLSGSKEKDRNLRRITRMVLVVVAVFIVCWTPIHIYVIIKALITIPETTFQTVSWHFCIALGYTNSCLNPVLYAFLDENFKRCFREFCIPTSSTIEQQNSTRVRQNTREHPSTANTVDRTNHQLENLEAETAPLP
Sequence of Opioid receptor (Rattus norvegicus) (P34975 whole entry, looked up): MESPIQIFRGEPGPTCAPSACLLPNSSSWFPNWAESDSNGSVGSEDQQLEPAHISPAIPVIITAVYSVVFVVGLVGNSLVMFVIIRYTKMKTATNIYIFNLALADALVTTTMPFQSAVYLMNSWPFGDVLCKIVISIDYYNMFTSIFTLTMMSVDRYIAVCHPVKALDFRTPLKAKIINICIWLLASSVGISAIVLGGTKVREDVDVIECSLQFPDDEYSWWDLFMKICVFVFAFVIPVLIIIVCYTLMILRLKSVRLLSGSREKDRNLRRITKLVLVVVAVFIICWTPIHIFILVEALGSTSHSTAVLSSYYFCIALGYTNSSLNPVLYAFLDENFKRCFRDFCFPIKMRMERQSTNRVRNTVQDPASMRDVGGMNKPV

CN1CCC(OC(=O)c2cnc3ccccc3n2)CC1
ED50 (Mus musculus [1]): inactive

CCOC(=O)C1(c2ccccc2)CCN(C)CC1
ED50 [2]: 0.7 µM

CN1CCCC(COC(=O)c2ccc3c(c2)OCO3)C1.Cl (stereo not given)
ED50 (Mus musculus [1]): 22.7 mg/kg

CN1CCC(OC(=O)C2c3ccccc3Oc3ccccc32)CC1.Cl
ED50 (Mus musculus [1]): 35 mg/kg

CN1CCC(OC(=O)c2ccco2)CC1.O=C(O)/C=C\C(=O)O
Activity (Mus musculus [3]): Non-toxic
ED50 (Mus musculus [1]): 12.5 mg/kg

Cc1ccc(C(=O)OC2CCN(C)CC2)s1
ED50 (Mus musculus [1]): inactive

Cc1c(C(=O)OC2CCN(C)CC2)c(C)n(C)c1C
Activity (Mus musculus [4]): Active

Cc1ccc(C(=O)OC2CCN(C)CC2)cc1C
Activity (Mus musculus [4]): Active

CN1CCC(OC(=O)c2cnc3ccccc3c2)CC1.Cl
Activity (Mus musculus [5]): Non-toxic
ED50 (Mus musculus [1]): 11.2 mg/kg

CN1CCC(OC(=O)c2ccncc2)CC1.O=C(O)/C=C\C(=O)O
ED50 (Mus musculus [1]): 44.2 mg/kg

CN1CCC(OC(=O)c2ccoc2)CC1.O=C(O)/C=C\C(=O)O
ED50 (Mus musculus [1]): 27.9 mg/kg

CN1CCC(OC(=O)c2cccs2)CC1.Cl
Activity (Mus musculus [6]): Non-toxic
ED50 (Mus musculus [7]): inactive
ED50 [2]: > 100 µM
ED50 (Mus musculus [1]): 13.3 mg/kg

Cc1[nH]c(C)c(C(=O)OC2CCCN(C)C2)c1C (stereo not given)
ED50 (Mus musculus [1]): inactive

CN1CCC(OC(=O)c2ccc(Br)o2)CC1.Cl
ED50 (Mus musculus [1]): 17.7 mg/kg

CN1CCC(OC(=O)c2ccc3ncccc3c2)CC1.Cl
Activity (Mus musculus [3]): Toxic
Activity (Mus musculus [6]): Non-toxic
ED50 (Mus musculus [7]): 29.7 mg/kg
ED50 [2]: > 100 µM
ED50 (Mus musculus [1]): 9.3 mg/kg

CN1CCC(OC(=O)c2ccc3c(c2)OCO3)CC1.Cl
Activity (Rhesus monkey [8]): Toxic
Activity (Rhesus monkey [9]): Toxic
Activity (Rhesus monkey [10]): Toxic
Activity (Rhesus monkey [11]): Toxic
Activity (Rhesus monkey [12]): Toxic
Activity (Rhesus monkey [13]): Toxic
Activity (Rhesus monkey [14]): Toxic
ED50 [2]: 30 µM
Activity (Rhesus monkey [15]): Non-toxic
Activity (Mus musculus [16]): Non-toxic

Cc1[nH]c(C)c(C(=O)OC2CCN(C)CC2)c1C
Activity (Mus musculus [17]): Non-toxic
ED50 (Mus musculus [18]): 15.1 mg/kg
ED50 (Mus musculus [19]): 15.1 mg/kg
Activity (Mus musculus [20]): Active
ED50 [2]: 1 µM
Activity (Mus musculus [21]): Active
